According to ChEMBL document CHEMBL3120060, “Synthesis, in vitro anticancer evaluation and in silico studies of novel imidazo[2,1-b]thiazole derivatives bearing pyrazole moieties” (2014):

Assays:
Format in all cases: functional
[1] = test system: SF-539; test: Cytotoxicity against human SF539 cells assessed as cell growth at 10 uM after 48 hrs by SRB assay; details: SF-539, 48 h, read-out: Activity
Summary of the method: (§1)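 NCI-60 single-dose screen. Cell lines grown in RPMI 1640 with 5% FBS and 2 mM L-glutamine, plated at 5000–40,000 cells/well according to doubling time, then preincubated 24 h at 37 °C in 5% CO2. Compounds dissolved in DMSO, tested at 10^-5 M for 48 h. Adherent cells fixed with cold TCA (10% final) and stained with 0.4% SRB in 1% acetic acid. Growth expressed as percent of untreated control.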

[2] = test system: HT-29; test: Cytotoxicity against human HT-29 cells assessed as cell growth at 10 uM after 48 hrs by SRB assay; details: HT-29, 48 h, read-out: Activity; summary of the method: as §1
[3] = test system: HCT-15; test: Cytotoxicity against human HCT15 cells assessed as cell growth at 10 uM after 48 hrs by SRB assay; details: HCT-15, 48 h, read-out: Activity; summary of the method: as §1
[4] = test system: HCC 2998; test: Cytotoxicity against human HCC2998 cells assessed as cell growth at 10 uM after 48 hrs by SRB assay; details: HCC 2998, 48 h, read-out: Activity; summary of the method: as §1
[5] = test system: COLO 205; test: Cytotoxicity against human COLO205 cells assessed as cell growth at 10 uM after 48 hrs by SRB assay; details: COLO 205, 48 h, read-out: Activity; summary of the method: as §1
[6] = test system: NCI-H322M; test: Cytotoxicity against human NCI-H322M cells assessed as cell growth at 10 uM after 48 hrs by SRB assay; details: read-out: Activity; summary of the method: as §1
[7] = test system: NCI-H226; test: Cytotoxicity against human NCI-H226 cells assessed as cell growth at 10 uM after 48 hrs by SRB assay; details: NCI-H226, 48 h, read-out: Activity; summary of the method: as §1
[8] = test system: A549; test: Cytotoxicity against human A549 cells assessed as cell growth at 10 uM after 48 hrs by SRB assay; details: A549, 48 h, read-out: Activity; summary of the method: as §1
[9] = test system: SR; test: Cytotoxicity against human SR cells assessed as cell growth at 10 uM after 48 hrs by SRB assay; details: read-out: Activity
Summary of the method: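 Leukemia line, NCI-60 single-dose screen at 10^-5 M. Cells are grown in RPMI 1640 with 5% FBS and 2 mM L-glutamine, plated by doubling time, and preincubated 24 h at 37 °C with 5% CO2. After 48 h drug exposure, settled cells are fixed with 80% TCA (final 16%) and stained with SRB. Percent growth is calculated against untreated control and time-zero plates.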

[10] = test system: RPMI-8226; test: Cytotoxicity against human RPMI8226 cells assessed as cell growth at 10 uM after 48 hrs by SRB assay; details: RPMI-8226, 48 h, read-out: Activity; summary of the method: as §1
[11] = test system: K562; test: Cytotoxicity against human K562 cells assessed as cell growth at 10 uM after 48 hrs by SRB assay; details: K562, 48 h, read-out: Activity; summary of the method: as §1
[12] = test system: MDA-MB-468; test: Cytotoxicity against human MDA-MB-468 cells assessed as cell growth at 10 uM after 48 hrs by SRB assay; details: MDA-MB-468, 48 h, read-out: Activity; summary of the method: as §1
[13] = test system: BT-549; test: Cytotoxicity against human BT549 cells assessed as cell growth at 10 uM after 48 hrs by SRB assay; details: BT-549, 48 h, read-out: Activity; summary of the method: as §1
[14] = test system: MCF7; test: Cytotoxicity against human MCF7 cells assessed as cell growth at 10 uM after 48 hrs by SRB assay; details: MCF7, 48 h, read-out: Activity; summary of the method: as §1
[15] = test system: PC-3; test: Cytotoxicity against human PC3 cells assessed as cell growth at 10 uM after 48 hrs by SRB assay; details: PC-3, 48 h, read-out: Activity; summary of the method: as §1
[16] = Cytotoxicity against human UO31 cells assessed as cell growth at 10 uM after 48 hrs by SRB assay; details: UO-31, 48 h, read-out: Activity
Summary of the method: (§2)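 NCI-60 single-dose screen at 10^-5 M. Adherent lines are grown in RPMI 1640 with 5% FBS and 2 mM L-glutamine, seeded at 5000–40,000 cells/well by doubling time, and preincubated 24 h at 37 °C in 5% CO2. Drug is added from DMSO stock diluted in medium, then 48 h. Cells are fixed in cold TCA (final 10%) for 60 min and stained with 0.4% SRB in 1% acetic acid. Growth is expressed as % of untreated control using time-zero plates.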

[17] = test system: RXF 393; test: Cytotoxicity against human RXF393 cells assessed as cell growth at 10 uM after 48 hrs by SRB assay; details: RXF 393, 48 h, read-out: Activity; summary of the method: as §1
[18] = test system: CAKI-1; test: Cytotoxicity against human CAKI-1 cells assessed as cell growth at 10 uM after 48 hrs by SRB assay; details: CAKI-1, 48 h, read-out: Activity; summary of the method: as §1
[19] = test system: ACHN; test: Cytotoxicity against human ACHN cells assessed as cell growth at 10 uM after 48 hrs by SRB assay; details: read-out: Activity; summary of the method: as §1
[20] = test system: A498; test: Cytotoxicity against human A498 cells assessed as cell growth at 10 uM after 48 hrs by SRB assay; details: A498, 48 h, read-out: Activity; summary of the method: as §1
[21] = test system: 786-0; test: Cytotoxicity against human 786-0 cells assessed as cell growth at 10 uM after 48 hrs by SRB assay; details: 786-0, 48 h, read-out: Activity; summary of the method: as §1
[22] = test system: SK-OV-3; test: Cytotoxicity against human SKOV3 cells assessed as cell growth at 10 uM after 48 hrs by SRB assay; details: SK-OV-3, 48 h, read-out: Activity; summary of the method: as §1
[23] = test system: OVCAR-3; test: Cytotoxicity against human OVCAR3 cells assessed as cell growth at 10 uM after 48 hrs by SRB assay; details: OVCAR-3, 48 h, read-out: Activity; summary of the method: as §1
[24] = test system: IGROV-1; test: Cytotoxicity against human IGROV1 cells assessed as cell growth at 10 uM after 48 hrs by SRB assay; details: IGROV-1, 48 h, read-out: Activity; summary of the method: as §1
[25] = Cytotoxicity against human UACC257 cells assessed as cell growth at 10 uM after 48 hrs by SRB assay; details: UACC-257, 48 h, read-out: Activity; summary of the method: as §2
[26] = test system: SK-MEL-28; test: Cytotoxicity against human SK-MEL-28 cells assessed as cell growth at 10 uM after 48 hrs by SRB assay; details: SK-MEL-28, 48 h, read-out: Activity; summary of the method: as §1
[27] = test system: SK-MEL-2; test: Cytotoxicity against human SK-MEL-2 cells assessed as cell growth at 10 uM after 48 hrs by SRB assay; details: SK-MEL-2, 48 h, read-out: Activity; summary of the method: as §1
[28] = test system: M14; test: Cytotoxicity against human M14 cells assessed as cell growth at 10 uM after 48 hrs by SRB assay; details: M14, 48 h, read-out: Activity; summary of the method: as §1
[29] = test system: LOX IMVI; test: Cytotoxicity against human LOXIMVI cells assessed as cell growth at 10 uM after 48 hrs by SRB assay; details: read-out: Activity; summary of the method: as §1
[30] = test system: U-251; test: Cytotoxicity against human U251 cells assessed as cell growth at 10 uM after 48 hrs by SRB assay; details: U-251, 48 h, read-out: Activity; summary of the method: as §2
[31] = test system: SF-295; test: Cytotoxicity against human SF295 cells assessed as cell growth at 10 uM after 48 hrs by SRB assay; details: SF-295, 48 h, read-out: Activity; summary of the method: as §1

Compound	growth at 10 µM [1]	growth at 10 µM [2]	growth at 10 µM [3]	growth at 10 µM [4]	growth at 10 µM [5]	growth at 10 µM [6]	growth at 10 µM [7]	growth at 10 µM [8]	growth at 10 µM [9]	growth at 10 µM [10]	growth at 10 µM [11]	growth at 10 µM [12]	growth at 10 µM [13]	growth at 10 µM [14]	growth at 10 µM [15]	growth at 10 µM [16]	growth at 10 µM [17]	growth at 10 µM [18]	growth at 10 µM [19]	growth at 10 µM [20]	further results
O=C1CC(=O)N(c2cn3c(-c4ccccc4)csc3n2)N1	88.2%	104%	91.2%	103%	100%	98.1%	90%	92.9%	83%	93%	94.2%	102%	97.6%	85.8%	76.4%	59.6%	89.7%	75.9%	81.5%	78.4%	growth at 10 µM [21]: 104%; growth at 10 µM [22]: 86.8%; growth at 10 µM [23]: 99%; growth at 10 µM [24]: 91.5%; growth at 10 µM [25]: 97.6%; growth at 10 µM [26]: 96.4%; growth at 10 µM [27]: 102%; growth at 10 µM [28]: 101%; growth at 10 µM [29]: 86.9%; growth at 10 µM [30]: 84.2%
O=C1CN2C(c3ccc(Cl)cc3)=CSC2=N1	94.8%	88.4%	93.3%	101%	108%	93.8%	110%	92.5%	77.8%	89.2%	79.7%	106%	89%	90.9%	101%	92.7%	111%	81.3%	95%	70.2%	growth at 10 µM [31]: 80%; growth at 10 µM [21]: 94%; growth at 10 µM [22]: 98.2%; growth at 10 µM [23]: 105%; growth at 10 µM [24]: 95.2%; growth at 10 µM [25]: 96.3%; growth at 10 µM [26]: 95.7%; growth at 10 µM [27]: 98.2%; growth at 10 µM [28]: 97%; growth at 10 µM [29]: 98.9%; growth at 10 µM [30]: 94.3%
O=C1CN2C(c3ccccc3)=CSC2=N1	97.5%	109%	95.9%	97.8%	102%	116%	102%	98.3%	86%	94.4%	88.8%	106%	112%	88.5%	82.4%	61.3%	102%	78.7%	97.9%	111%	growth at 10 µM [21]: 104%; growth at 10 µM [22]: 89.5%; growth at 10 µM [23]: 111%; growth at 10 µM [24]: 104%; growth at 10 µM [25]: 103%; growth at 10 µM [26]: 105%; growth at 10 µM [27]: 114%; growth at 10 µM [28]: 99.9%; growth at 10 µM [29]: 89.4%; growth at 10 µM [30]: 93.9%
Cc1ccc(-c2csc3nc(-n4nc(C)cc4C)cn23)cc1	109%	104%	101%	107%	106%	96.4%	94.8%	98.6%	81%	90.3%	109%	112%	125%	89.7%	84.7%	94.4%	105%	83.5%	90.7%	103%	growth at 10 µM [31]: 88.5%; growth at 10 µM [21]: 105%; growth at 10 µM [22]: 101%; growth at 10 µM [23]: 115%; growth at 10 µM [24]: 107%; growth at 10 µM [25]: 108%; growth at 10 µM [26]: 94.8%; growth at 10 µM [27]: 125%; growth at 10 µM [28]: 104%; growth at 10 µM [29]: 92.8%; growth at 10 µM [30]: 95%
Cc1ccc(-c2csc3nc(N4NC(=O)CC4=O)cn23)cc1	101%	111%	100%	102%	107%	108%	94.4%	102%	84.4%	98.1%	94.7%	106%	113%	93.9%	87.3%	74.7%	101%	90.1%	90.5%	98%	growth at 10 µM [31]: 91.2%; growth at 10 µM [21]: 103%; growth at 10 µM [22]: 101%; growth at 10 µM [23]: 113%; growth at 10 µM [24]: 105%; growth at 10 µM [25]: 109%; growth at 10 µM [26]: 102%; growth at 10 µM [27]: 116%; growth at 10 µM [28]: 105%; growth at 10 µM [29]: 96.9%; growth at 10 µM [30]: 98.1%
CC1=NN(c2cn3c(-c4ccc(C)cc4)csc3n2)C(=O)C1	102%	118%	103%	103%	106%	105%	89.7%	98.3%	73.3%	93.6%	80.5%	102%	111%	91.8%	75.3%	71.6%	95.9%	84.5%	96.9%	99.2%	growth at 10 µM [21]: 101%; growth at 10 µM [22]: 95.5%; growth at 10 µM [23]: 110%; growth at 10 µM [24]: 101%; growth at 10 µM [25]: 100%; growth at 10 µM [26]: 98.5%; growth at 10 µM [27]: 114%; growth at 10 µM [28]: 99.2%; growth at 10 µM [29]: 93%; growth at 10 µM [30]: 94.1%
